Data on seven molecules can be found in article PMC10091778 (Drug Development Research, 2022).

Series [1] concerns Hep3B hepatocellular carcinoma cells. As to conditions: 35 µM for 24 h; ref Lu et al., 2022; cited from earlier work.
Series [2] deals with HL‐60 cells. The series can be described thus: Cell cycle analysis by flow cytometry. The settings on record: 72 h. It is filed as cell-based, human.
For series [3], the system named is 4T1, A549, and HL‐60 cells. It counts as cell-based. The settings on record: resazurin assay, 72 h, up to 50 µM, three cancer cell lines. An outline of the steps:
(§1)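 Cells were seeded in 96-well plates (4T1 10,000, A549 10,000, HL-60 20,000 per well), with adherent lines settling overnight. Test compound came from a 10 mM DMSO stock, serially diluted in medium to 1.56–50 µM (some 39 nM–12.5 µM), for 72 h; three biological replicates. Resazurin (0.15 mg/ml stock, 20 µl per 100 µl) ran 2 h at 37 °C, read at 530/580 nm. Viability was set against untreated and blank wells; IC50 from curves.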

Series [4] concerns HL‐60 cells. The series can be described thus: Sub-G1 DNA fragmentation analysis by flow cytometry. The settings on record: 6 µM, 72 h; mean ± SD; untreated 11.7 ± 1.2%. It counts as cell-based, human.
The subject of series [5] is HL‐60 human acute promyelocytic leukemia cells. The series can be described thus: Resazurin cell viability assay on HL-60 cells. It counts as cell-based. The settings on record: HL-60, 72 h, read-out: IC50 HL‐60. An outline of the steps: as §1
The test system of series [6] is HL‐60 cells. The series can be described thus: Mitochondrial membrane depolarization by JC-1 staining. It counts as cell-based, human. The settings on record: 16 h, untreated 7.6 ± 0.6%; for Cells with green JC‐1 accumulation (depolarized MMP): 3 µM; for Cells with green JC‐1 monomers (depolarized MMP): 6 µM.
Series [7] concerns HL‐60 cells. The series can be described thus: Annexin V / propidium iodide flow cytometry. The settings on record: 6 µM, 24 h, mean ± SD; for Early apoptotic cells (AnnV+/PI−): untreated 1.9 ± 0.5%; for Necrotic cells (AnnV−/PI+): untreated 3.6 ± 1.6%; for Late apoptotic cells (AnnV+/PI+): untreated 9.5 ± 2.7%; for Living cells (AnnV−/PI−): untreated 85 ± 3.9%. It counts as cell-based, human. An outline of the steps:
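HL-60 cells (100,000) were treated for 24 h at 1, 3 or 6 µM, then resuspended in Annexin V binding buffer (0.01 M HEPES, 0.14 M NaCl, 2.5 mM CaCl2). Annexin V-Alexa 488 was added for 15 min in the dark at room temperature, then PI (10 µg/ml). Quadrant percentages were taken by flow cytometry; three biological replicates, mean ± SD; two-tailed t test against untreated.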

Series [8] deals with 4T1 murine triple negative breast cancer cells. The series can be described thus: Resazurin cell viability assay on 4T1 cells. It is filed as cell-based. The settings on record: Mus musculus, 4T1, 72 h, read-out: IC50 4T1. An outline of the steps: as §1
In series [9] the test system is 4T1 breast carcinoma cells. The series can be described thus: 4T1 murine breast cancer model. It counts as in vivo, BALB/c mice. As to conditions: 27th day; 60 mg/kg daily i.p.; mean ± SEM, n = 10; untreated 768 ± 134.
The subject of series [10] is colorectal cancer cell line HCT‐116. The settings on record: read-out: IC50 HCT‐116; antiproliferative; ref Han et al., 2022; cited from earlier work.
For series [11], the system named is A431 epidermoid carcinoma cancer cell line. As to conditions: 15 µM treatment; ref LaBarbera et al., 2009; cited from earlier work.

Turning to `C=CC(C)(CC/C=C(\C)CCC=C(C)C)S(=O)(=O)CCN=C(N)N` (stereo not drawn) [(−)‐Agelasidine A], the “Apoptosis and mitochondrial effect in Hep3B, in words” value in series [1] is “Annexin V+ apoptosis and mitochondrial membrane depolarization”.
Take `Nc1nc(-c2cccc(NC(=O)c3cc4cc(Br)ccc4[nH]3)c2)c(C(=O)c2ccccc2)[nH]1` [Compound 28, N‐(3‐(2‐amino‐5‐benzoyl‐1H‐imidazol‐4‐yl)phenyl)‐5‐bromo‐1H‐indole‐2‐carboxamide]: in the series on HL‐60 cells [2] (3 µM, untreated 17.3 ± 1.7%), the “Cells in G2/M phase” value stood at 21.0 ± 0.5%. For the same molecule, the “Effect on cell cycle distribution, in words” value with HL‐60 cells [2] was “significantly disturbed cell cycle distribution”. Moreover, the “Cytotoxic / antiproliferative activity in words” value in [3] is reported as “hampered the viability of all three tested cell lines”. Moreover, the “DNA fragmentation (sub‐G1 population) of HL‐60 cells” value in the series with HL‐60 cells [4] was determined as 56.5 ± 2.8%. Further, the IC50 in series [5] was determined as 2.91 µM. In the series on HL‐60 cells [6], the “Cells with green JC‐1 accumulation (depolarized MMP)” value was determined as 10.4 ± 0.2% and the “Cells with green JC‐1 monomers (depolarized MMP)” value was found to be 50.3 ± 0.7%. In addition, in the series with HL‐60 cells [7], the “Early apoptotic cells (AnnV+/PI−)” value was determined as 23.4 ± 1%, the “Necrotic cells (AnnV−/PI+)” value was 2.1 ± 0.4%, the “Late apoptotic cells (AnnV+/PI+)” value was found to be 43.4 ± 1.2% and the “Living cells (AnnV−/PI−)” value is 31.1 ± 0.8%. In series [8], the IC50 was found to be 13 µM.
Regarding `Nc1nc(-c2cccc(NC(=O)c3cc4cc(Cl)ccc4[nH]3)c2)c(C(=O)c2ccccc2)[nH]1` [Compound 29, N‐(3‐(2‐amino‐5‐benzoyl‐1H‐imidazol‐4‐yl)phenyl)‐5‐chloro‐1H‐indole‐2‐carboxamide], the “Cytotoxic / antiproliferative activity in words” value in [3] is on record as “hampered the viability of all three tested cell lines”. Moreover, in the series on HL‐60 cells [4], the “DNA fragmentation (sub‐G1 population) of HL‐60 cells” value was 64.3 ± 2.1%. In series [5], the IC50 was 4.03 µM. Besides, in the series on HL‐60 cells [6], the “Cells with green JC‐1 accumulation (depolarized MMP)” value came out at 9.4 ± 1.1% and the “Cells with green JC‐1 monomers (depolarized MMP)” value is 29.7 ± 2.1%. Moreover, the 4T1 tumor volume in [9] stood at 443 ± 54 mm^3. In the series on HL‐60 cells [7], the “Early apoptotic cells (AnnV+/PI−)” value is 11.4 ± 1.1%, the “Necrotic cells (AnnV−/PI+)” value came out at 5.9 ± 1.1%, the “Late apoptotic cells (AnnV+/PI+)” value worked out at 44.7 ± 4.8% and the “Living cells (AnnV−/PI−)” value is 37.8 ± 4.6%. In addition, the IC50 in series [8] amounted to 3.1 µM.
In the case of Hemimycalin C, in series [10], the IC50 was 18.6 µM.
Hemimycalin D: the IC50 in series [10] was 17.1 µM.
On to Hemimycalin E, for which the IC50 in series [10] is 8.6 µM.
For the molecule Naamidine A, in series [11], the “Apoptotic effect in A431, in words” value is reported as “apoptotic effects”.
